Experimental data as given in paper PMC5599970 (Hepatology (Baltimore, Md.), 2017).

Tests used:
[1] = Safety: treatment-emergent adverse events after a single oral dose; format: in vivo, human
Procedure, shortened: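 TEAEs were any events after study medication and were coded to MedDRA v18.0. Events were attributed to the period's treatment, and events between acetate infusion and first dosing were counted separately. Monitoring included physical exams, vital signs (hours 0, 5.5, 10.5), clinical laboratory tests (day −1 and hour 10) and screening ECG.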

[2] = Hepatic extraction in preclinical studies; format: in vivo; details: cynomolgus monkeys, unpublished data
[3] = test system: hepatic de novo lipogenesis (DNL); assay: PK-PD analysis of plasma exposure versus fractional DNL; format: in vivo, human; details: all dose groups
Procedure, shortened: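 Each subject's time-matched plasma levels (sampled predose and hourly to 10 h, HPLC-MS/MS) were paired with fasting-adjusted fractional DNL at every sampling point for every dose group. The plasma levels at which 70% and 90% inhibition of maximal DNL occurred were read from these paired data.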

[4] = test system: hepatic de novo lipogenesis (DNL); assay: Fructose-stimulated fractional hepatic DNL; format: in vivo, human; details: for Inhibition of fasting-adjusted fractional DNL AUEC relative to placebo: 10-hour period; for Inhibition of fasting-adjusted fractional DNL AUEC relative to placebo / Mean reduction of fasting-adjusted DNL at 10 hours postdose relative to placebo: mean ± SEM
Procedure, shortened: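 Overweight/obese men (18–50 y, BMI 25–32 kg/m²), 10/dose, placebo crossover, ≥5-day washout, fasted from hour −12. IV [1-13C]acetate (10 g in 1,000 mL 0.45% saline, 50 mL/hour, 19 h) from hour −9; capsule at hour 0; fructose 250 mg/kg every 30 min to hour +9.5. VLDL-TG palmitate by GC-MS/MIDA, hours −1 to +10; fasting-baseline-subtracted, AUEC, expressed relative to placebo.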

[5] = single doses between 30 and 1,000 mg; healthy adults; cited from earlier work
[6] = Plasma pharmacokinetics after a single oral dose; format: in vivo; details: human
Procedure, shortened: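 Single oral capsule dose with 240 mL water in fasted men during fructose feeding, n = 10/group. Plasma was sampled predose and hourly through 10 h. Levels were measured by validated HPLC-MS/MS, with a lower limit of quantitation of 0.5 ng/mL. Noncompartmental parameters were calculated from actual sample times.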

[7] = Serum lipids, leptin, adiponectin, glucose and blood ketones; format: in vivo, human; details: single dose of 20, 50, or 200 mg
Procedure, shortened: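 Blood was drawn at protocol-specified times during the fasted, fructose-fed crossover periods. Serum lipids and blood ketones (ketometer) were measured by a clinical laboratory. Leptin and adiponectin were measured by solid-phase ELISA.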

hepatic DNL = details: subjects with type 2 diabetes mellitus and hypertriglyceridemia; cited from earlier work

## COc1ccccc1[C@H](Cn1c(=O)n(C(C)(C)C(=O)O)c(=O)c2c(C)c(-c3ncco3)sc21)OC1CCOCC1 [NDI‐010976]
[1]; 20 mg
  Number of subjects with TEAEs (% of subjects dosed): 3 (33%) subjects (%)
  Number of subjects without TEAEs (% of subjects dosed): 6 (67%) subjects (%)
[1]; 50 mg
  Number of subjects with TEAEs (% of subjects dosed): 7 (70%) subjects (%)
  Number of subjects without TEAEs (% of subjects dosed): 3 (30%) subjects (%)
[1]; 200 mg
  Number of subjects with TEAEs (% of subjects dosed): 5 (50%) subjects (%)
  Number of subjects without TEAEs (% of subjects dosed): 5 (50%) subjects (%)
[1]; Total, all doses
  Number of subjects with TEAEs (% of subjects dosed): 15 (52%) subjects (%)
  Number of subjects without TEAEs (% of subjects dosed): 14 (48%) subjects (%)
[1]; single oral doses 20 to 200 mg
  Deaths, serious AEs, Grade 3 or higher TEAEs: no deaths, serious AEs, or Grade 3 or higher TEAEs
  Safety and tolerability: safe and well tolerated
[2]
  Hepatic extraction: approximately 94%
[3]; one data point outlier
  Plasma concentration associated with at least 70% inhibition of fractional DNL: > 2.2 ng/mL
[3]; two data point outliers
  Plasma concentration yielding >90% inhibition of fractional DNL: > 4.0 ng/mL
[4]; 20 mg single oral dose
  Inhibition of fasting-adjusted fractional DNL AUEC relative to placebo: approximately 70 ± 6%
  Mean reduction of fasting-adjusted DNL at 10 hours postdose relative to placebo: approximately 41 ± 9%
[4]; 20 mg, mean ± standard deviation
  Inhibition of fractional DNL at 2 hours postdose: 60 ± 26%
[4]; 50 mg single dose, 10-hour period vs matched placebo period
  Inhibition of DNL by fasting-adjusted DNL AUEC, all subjects: > 70%
[4]; 50 mg single oral dose
  Inhibition of fasting-adjusted fractional DNL AUEC relative to placebo: ~85 ± 3%
  Mean reduction of fasting-adjusted DNL at 10 hours postdose relative to placebo: ~53 ± 9%
[4]; 200 mg single dose
  Inhibition of DNL, all subjects: complete or near complete inhibition of DNL
[4]; 200 mg single oral dose
  Inhibition of fasting-adjusted fractional DNL AUEC relative to placebo: ~104 ± 2%
  Mean reduction of fasting-adjusted DNL at 10 hours postdose relative to placebo: ~94 ± 4%
[5]
  Tolerability: well tolerated
[6]
  Tmax: 1 to 2 h
[6]; 20 mg
  Cmax: 43.4 ng/mL
  concentration at 2 h: 5.7 to 23.5 ng/mL
[7]
  Effects on serum glucose, lipids, leptin, adiponectin, blood ketones: no significant NDI‐010976 effects

## CCc1ccc(CCOc2ccc(CC3SC(=O)NC3=O)cc2)nc1 (stereo not shown) [pioglitazone]
Hepatic DNL
  Reduction of hepatic DNL: 40%
